# Test results taken from ChEMBL document CHEMBL1152392, “Discovery and optimization of a novel Neuromedin B receptor antagonist” (Bioorg Med Chem Lett, 2009).
# Target: Gastrin-releasing peptide receptor (Homo sapiens, UniProt P30550)
# Assay: Inhibition gastrin-releasing peptide receptor
# Conditions: not given
# Sequence of Gastrin-releasing peptide receptor (P30550 whole entry): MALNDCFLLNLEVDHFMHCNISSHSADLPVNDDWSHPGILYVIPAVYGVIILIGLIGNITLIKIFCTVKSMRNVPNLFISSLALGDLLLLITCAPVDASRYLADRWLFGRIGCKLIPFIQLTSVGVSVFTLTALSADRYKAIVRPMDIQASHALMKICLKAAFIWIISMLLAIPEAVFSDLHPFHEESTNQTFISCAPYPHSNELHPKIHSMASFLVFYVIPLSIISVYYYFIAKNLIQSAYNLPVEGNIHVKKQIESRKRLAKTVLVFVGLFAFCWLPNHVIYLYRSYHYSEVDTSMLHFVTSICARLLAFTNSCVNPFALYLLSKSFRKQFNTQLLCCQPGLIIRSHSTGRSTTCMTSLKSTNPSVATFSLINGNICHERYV
row,IC50,Structure (SMILES)
1,> 10000 nM,Cc1ccc2c(c1)NC(c1c(F)cccc1Cl)C1=C(CC(C)(C)CC1=O)N2 (configuration not stated)

# Target: T1, Neuromedin-B receptor (Homo sapiens, UniProt P28336)
# Assay: Displacement of [125I]-(D-Tyr0)NMB from human neuromedin B receptor transfected in HEK293 cells
# Type: cell-based
# Conditions: not given
# How it was run: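 Whole-cell competition binding used 1 × 10⁶ HEK293 cells stably transfected with hNMBR, with 150 pM ¹²⁵I-[D-Tyr0]NMB (2200 Ci/mmol), in DMEM for 1 h at room temperature. Bound ligand was separated by filtration and total bound counts were measured. Day-to-day standard error was <30%; well-to-well variability was <10%.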
# T1 sequence (P28336 whole entry): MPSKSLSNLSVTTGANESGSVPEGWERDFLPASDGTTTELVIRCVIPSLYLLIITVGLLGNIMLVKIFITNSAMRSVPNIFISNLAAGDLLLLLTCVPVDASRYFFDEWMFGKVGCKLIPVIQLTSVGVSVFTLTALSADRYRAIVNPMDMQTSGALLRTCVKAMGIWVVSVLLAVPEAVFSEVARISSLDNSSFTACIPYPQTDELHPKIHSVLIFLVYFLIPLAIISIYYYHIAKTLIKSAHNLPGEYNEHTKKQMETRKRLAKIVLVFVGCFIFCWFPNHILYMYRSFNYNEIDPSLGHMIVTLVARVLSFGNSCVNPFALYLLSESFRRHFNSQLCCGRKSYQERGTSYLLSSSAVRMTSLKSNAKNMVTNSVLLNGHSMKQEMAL
row,Structure (SMILES),IC50
1,Cc1ccc2c(c1)NC(c1c(F)cccc1Cl)C1=C(CC(C)(C)CC1=O)N2C (configuration not stated),10000 nM
2,Cc1ccc2c(c1)NC(c1c(F)cccc1Cl)C1=C(CCC1=O)N2 (configuration not stated),10000 nM
3,CC1(C)CC(=O)C2=C(C1)Nc1ccc(OC(F)(F)F)cc1NC2c1c(F)cccc1Cl (configuration not stated),1300 nM
4,CC1(C)CC(=O)C2=C(C1)Nc1ccc(O)cc1NC2c1c(F)cccc1Cl (configuration not stated),10000 nM
5,CCN1c2cc(C)ccc2NC2=C(C(=O)CC(C)(C)C2)C1c1c(F)cccc1Cl (configuration not stated),180 nM
6,Cc1ccc2c(c1)NC(c1c(F)cccc1Cl)C1=C(CC(C(C)C)CC1=O)N2 (configuration not stated),810 nM
7,COc1ccccc1C1Nc2cc(C)ccc2NC2=C1C(=O)CC(C)(C)C2 (configuration not stated),1100 nM
8,CC1(C)CC(=O)C2=C(C1)Nc1ccc(C#N)cc1NC2c1c(F)cccc1Cl (configuration not stated),1300 nM
9,Cc1ccc2c(c1)NC(c1c(F)cccc1Cl)C1=C(CC(c3ccco3)CC1=O)N2 (configuration not stated),3000 nM
10,Cc1ccc2c(c1)N(C)C(c1c(F)cccc1Cl)C1=C(CC(C)(C)CC1=O)N2 (configuration not stated),170 nM
11,Cc1ccc2c(c1)NC(c1c(F)cccc1Cl)C1=C(CCCC1=O)N2 (configuration not stated),1400 nM
12,COc1ccc2c(c1)NC(c1c(F)cccc1Cl)C1=C(CC(C)(C)CC1=O)N2 (configuration not stated),2200 nM
13,CC1(C)CC(=O)C2=C(C1)Nc1ccc(C(N)=O)cc1NC2c1c(F)cccc1Cl (configuration not stated),10000 nM
14,Cc1ccc2c(c1)NC(c1c(F)cccc1Cl)C1=C(CC(c3ccc(N(C)C)cc3)CC1=O)N2 (configuration not stated),5400 nM
15,CCCCN1c2cc(C)ccc2NC2=C(C(=O)CC(C)(C)C2)C1c1c(F)cccc1Cl (configuration not stated),150 nM
16,Cc1ccc2c(c1)NC(c1c(F)cccc1F)C1=C(CC(C)(C)CC1=O)N2 (configuration not stated),2500 nM
17,Cc1ccc2c(c1)NC(c1ccccc1)C1=C(CC(C)(C)CC1=O)N2 (configuration not stated),6900 nM
18,Cc1ccc2c(c1)NC(c1c(F)cccc1Cl)C1=C(CC(C)(C)CC1=O)N2 (configuration not stated),300 nM
19,COc1ccc(C2CC(=O)C3=C(C2)Nc2ccc(C)cc2NC3c2c(F)cccc2Cl)cc1 (configuration not stated),2000 nM
20,Cc1ccc2c(c1)NC(c1c(F)cccc1Cl)C1=C(CC(C)CC1=O)N2 (configuration not stated),450 nM
21,CC1(C)CC(=O)C2=C(C1)Nc1ccc(C(=O)O)cc1NC2c1c(F)cccc1Cl (configuration not stated),10000 nM
22,CC1(C)CC(=O)C2=C(C1)Nc1ccc(Cl)cc1NC2c1c(F)cccc1Cl (configuration not stated),860 nM
23,Cc1ccc2c(c1)NC(c1ccccc1[N+](=O)[O-])C1=C(CC(C)(C)CC1=O)N2 (configuration not stated),550 nM
24,CC1(C)CC(=O)C2=C(C1)Nc1ccc(C(F)(F)F)cc1NC2c1c(F)cccc1Cl (configuration not stated),370 nM

# Next, values leading:
row,IC50,Structure (SMILES)
1,96 nM,Cc1ccc2c(c1)NC(c1ccccc1C(F)(F)F)C1=C(CC3(CCCC3)CC1=O)N2 (stereo in doubt; 30)
2,250 nM,Cc1ccc2c(c1)NC(c1ccccc1C(F)(F)F)C1=C(CC(C)(C)CC1=O)N2 (configuration not stated)
3,> 10000 nM,"Cc1ccc2c(c1)NC(c1ccccc1C(F)(F)F)C1=C(CC3(CCCC3)CC1=O)N2 (single isomer, unassigned; (-))"
4,200 nM,CSc1ccccc1C1Nc2cc(C)ccc2NC2=C1C(=O)CC(C)(C)C2 (configuration not stated)
5,1300 nM,Cc1ccc2c(c1)NC(c1ccccc1F)C1=C(CC(C)(C)CC1=O)N2 (configuration not stated)
6,240 nM,Cc1ccc2c(c1)NC(c1ccccc1Cl)C1=C(CC3(CCCC3)CC1=O)N2 (configuration not stated)
7,30 nM,"Cc1ccc2c(c1)NC(c1ccccc1C(F)(F)F)C1=C(CC3(CCCC3)CC1=O)N2 (single isomer, unassigned; (+))"
8,640 nM,Cc1ccc2c(c1)NC(c1ccccc1SC(F)(F)F)C1=C(CC3(CCCC3)CC1=O)N2 (configuration not stated)
9,250 nM,CSc1ccccc1C1Nc2cc(C)ccc2NC2=C1C(=O)CC1(CCCC1)C2 (configuration not stated)
10,280 nM,Cc1ccc2c(c1)NC(c1c(F)cccc1Cl)C1=C(CC3(CCCC3)CC1=O)N2 (configuration not stated)
11,280 nM,Cc1ccc2c(c1)NC(c1ccccc1Cl)C1=C(CC(C)(C)CC1=O)N2 (configuration not stated)
12,540 nM,Cc1ccc2c(c1)NC(c1c(F)cccc1C(F)(F)F)C1=C(CC3(CCCC3)CC1=O)N2 (configuration not stated)

# System: HEK293
# Assay: Cytotoxicity against HEK293 cells up to 30 uM after 72 hrs by alamar blue assay
# Type: cell-based
# Conditions: human, hek293, 72 h
row,Structure (SMILES),Activity
1,"Cc1ccc2c(c1)NC(c1ccccc1C(F)(F)F)C1=C(CC3(CCCC3)CC1=O)N2 (single isomer, unassigned; (+))",Non-toxic

# System: HeLa
# Assay: Cytotoxicity against human HeLa cells up to 30 uM after 72 hrs by alamar blue assay
# Type: cell-based
# Conditions: not given
# How it was run: (§1)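 HeLa cells were seeded at 5k per well. Compounds were tested as a 9-point threefold dilution series, with triplicate readings at 0 and 72 h. At each time point Alamar Blue was added for 3 h at 37 °C and fluorescence was read. Relative growth was compared to a DMSO control well for each compound.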
row,Structure (SMILES),Activity
1,"Cc1ccc2c(c1)NC(c1ccccc1C(F)(F)F)C1=C(CC3(CCCC3)CC1=O)N2 (single isomer, unassigned; (+))",Non-toxic

# Target: T1, Neuromedin-B receptor
# Assay: Antagonist activity at human neuromedin B receptor transfected in HEK293 cells assessed as inhibition of 1 nM neuromedin B-induced myo-[3H]inositol phosphate accumulation after 60 mins by scintillation proximity assay
# Type: functional, cell-based
# Conditions: not given
# How it was run: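 hNMBR-transfected HEK293 cells (2.5 × 10⁴ per well) were labelled overnight at 37 °C with myo-[³H]inositol in inositol-free DMEM with 25 mM Hepes and 10% dialyzed FBS. Compounds were added in inositol-free DMEM with 0.3% BSA and 10 mM LiCl for 60 min at 37 °C. Cells were lysed in 20 mM formic acid (2 h, 4 °C), and inositol phosphates were captured on RNA-binding SPA beads for 30 min.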
row,IC50,Structure (SMILES)
1,580 nM,"Cc1ccc2c(c1)NC(c1ccccc1C(F)(F)F)C1=C(CC3(CCCC3)CC1=O)N2 (single isomer, unassigned; (+))"
2,5500 nM,Cc1ccc2c(c1)NC(c1c(F)cccc1Cl)C1=C(CC(C)(C)CC1=O)N2 (configuration not stated)

# System: HeLa
# Assay: Cytotoxicity against human HeLa cells after 72 hrs by alamar blue assay
# Type: cell-based
# Conditions: not given
# How it was run: as §1
row,Structure (SMILES),IC50
1,"Cc1ccc2c(c1)NC(c1ccccc1C(F)(F)F)C1=C(CC3(CCCC3)CC1=O)N2 (single isomer, unassigned; (+))",> 50000 nM
